These results are taken from ChEMBL document CHEMBL5329148, “Visible and NIR light photoactivatable o-hydroxycinnamate system for efficient drug release with fluorescence monitoring” (RSC Med Chem, 2023).

The subject of series [1] is A549. Put plainly: Photocytotoxicity in human A549 cells assessed as reduction in cell viability at 10 uM preincubated for 1 hr followed by two-photon NIR light irradiation for 10 mins and measured after 72 hrs by MTT assay. Type of series: functional. The note with it: time 4390 min, 73.17 h. An outline of the steps:
(§1)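 A549 cells (9000/well) were treated with compound for 1 h at 37 °C in the dark, then moved to PBS. They were irradiated with a two-photon femtosecond laser (800 nm, 50 mW) for 0, 5, 10, 15 or 20 min, then incubated 72 h in the dark in medium. Viability was read by MTT over 2 h, with formazan in DMSO at 570 nm. Unirradiated wells served as dark control.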
Background: Tetrazolium assays rely on reduction of a dye to a coloured formazan, in cell work by metabolically active cells.

Series [2] is described as follows: Drug localization in human A549 cells mitochondria at 10 uM incubated for 1 hr prior to PBS washout followed by visible light irradiation for 10 mins by inverted fluorescence microscopy analysis. The class given is ADME. The note with it: a549, 1 h. The gist of the method:
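A549 cells were loaded with 10 µM compound in complete DMEM for 1 h at 37 °C, washed, and irradiated in PBS with 400–700 nm light (11 mW) for 10 min. Mito Red (100 nM, 15 min) was added before a PBS wash. Coumarin signal was imaged at ex/em 350/460 nm and Mito Red at 550/580 nm. Overlap was taken from a scatter plot as Pearson's correlation coefficient.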

In series [3] the test system is A549. The experiment in a line: Photocytotoxicity in human A549 cells assessed as reduction in cell viability at 10 uM preincubated for 1 hr followed by two-photon NIR light irradiation for 5 mins and measured after 72 hrs by MTT assay. The note with it: time 4385 min, 73.08 h. The class given is functional. The gist of the method: as §1
The test system of series [4] is A549. The experiment in a line: Photo-induced drug release in human A549 cells assessed as increase in blue fluorescence at 10 uM incubated for 1 hr prior to PBS washout followed by visible light irradiation and further incubated for 10 mins by fluorescence imaging analysis. The note with it: a549, 1 h, TDE = time-dependent effect. Type of series: ADME, cell-based. The gist of the method: (§2)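 A549 cells (2 × 10^5/well, seeded a day before) received 10 µM compound for 1 h at 37 °C in the dark and were washed with cold PBS. They were irradiated with 400–700 nm light (11 mW) for 0, 2, 5, 10, 15, 20 or 30 min, then held 10 min. Blue-channel fluorescence was imaged and given as the mean of 30 cells, fitted to an exponential.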

Series [5] in a line: Drug uptake in human A549 cells at 10 uM incubated for 1 hr by FACS analysis. Type of series: ADME, cell-based. The note with it: a549, 1 h. An outline of the steps:
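A549 cells (1.5 × 10^5/well) were washed and given 10 µM compound in medium with 1% DMSO for 0, 0.5, 1 or 2 h at 37 °C. They were irradiated in PBS with visible light (400–700 nm, 11 mW) for 10 min, then trypsinized and resuspended in HBSS. Blue coumarin fluorescence was read by flow cytometry on about 10000 cells.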
(A flow cytometer gives signals particle by particle.)

The test system of series [6] is A549. Put plainly: Photo-induced drug release in human A549 cells assessed as increase in blue fluorescence at 10 uM incubated for 1 hr prior to PBS washout followed by visible light irradiation for 2 mins and further incubated for 10 mins by fluorescence imaging analysis. The class given is ADME, cell-based. To be noted: a549, 1 h. An outline of the steps: as §2

Series [7] relates to A549. Put plainly: Induction of mitochondrial membrane depolarization in human A549 cells after 1 hr by JC-1 dye staining based FACS analysis (reference value: 5.3 +/- 1.1 %). Type of series: functional.
Series [8] deals with A549. The experiment in a line: Induction of mitochondrial membrane depolarization in human A549 cells after 30 mins by JC-1 dye staining based FACS analysis (reference value: 5.3 +/- 1.1 %). The class given is functional. The note with it: 0.5 h.
In series [9] the test system is A549. Put plainly: Photocytotoxicity in human A549 cells assessed as reduction in cell viability preincubated for 1 hr followed by visible light irradiation for 30 mins and measured after 72 hrs by MTT assay. Type of series: functional, cell-based. To be noted: for IC50: A549, light or radiation study. The gist of the method:
(§3)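 A549 or MCF7 cells (9000/well, grown 24 h) were given compound in medium with ≤1% DMSO for 1 h at 37 °C in the dark, washed twice and placed in PBS. They were irradiated with 400–700 nm light (11 mW) for 10, 20 or 30 min, then incubated 72 h in the dark. Viability was read by MTT (2 h, 37 °C), with formazan in DMSO at 570 nm. Unirradiated wells served as dark control.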

A short description of series [10]: Drug release in 1: 9 DMSO/PBS at pH 4 at 50 uM under visible light irradiation upto 20 mins by emission spectroscopy. Type of series: ADME. To be noted: buffer, pH 4, 20 min. The gist of the method: (§4)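 Drug release was measured across pH 4–9. Solutions of 50 µM in 1:9 DMSO/buffer were irradiated with 400–700 nm light (11 mW) at 2 cm and 25 °C, in 2-min steps over 0–20 min. Release was taken from coumarin reporter emission (ex 385 nm, em 475 nm). A dark control received no light.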

A further series concerns MCF7. The experiment in a line: Photocytotoxicity in human MCF7 cells assessed as reduction in cell viability preincubated for 1 hr followed by visible light irradiation for 30 mins and measured after 72 hrs by MTT assay. Type of series: functional, cell-based. To be noted: MCF7, light or radiation study. The gist of the method:
as §3

For series [11], the system named is A549. Put plainly: Photocytotoxicity in human A549 cells assessed as reduction in cell viability preincubated for 1 hr followed by two-photon NIR light irradiation for 10 mins and measured after 72 hrs by MTT assay. The note with it: A549, light or radiation study.
Series [12] can be described thus: Drug release in 1: 9 DMSO/PBS at pH 7 at 50 uM under visible light irradiation upto 20 mins by emission spectroscopy. Type of series: ADME. The note with it: buffer, pH 7, 20 min. The gist of the method:
as §4

Series [13] in a line: Lipophilicity, logP of compound in n-Octanol/water. Type of series: physicochemical.
The subject of series [14] is A549. Put plainly: Dark toxicity in human A549 cells assessed as reduction in cell viability upto 20 uM incubated for 72 hrs by MTT assay. The note with it: a549, 72 h. The class given is cell-based. The gist of the method:
(§5)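 Cells seeded at 9000/well in DMEM with 10% FBS, grown 24 h at 37 °C in 5% CO2. Compound in medium with ≤1% DMSO for 1 h at 37 °C in the dark, washed twice with PBS, kept unirradiated, then incubated 72 h in the dark. MTT (5 mg mL-1 stock) added for 2 h at 37 °C, formazan dissolved in DMSO, absorbance read at 570 nm.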

The nature of series [15]: Drug release in 1: 9 DMSO/PBS at pH 9 at 50 uM under visible light irradiation upto 20 mins by emission spectroscopy. Type of series: ADME. The note with it: buffer, pH 9, 20 min. The gist of the method: as §4
Series [16] has as its system A549. The experiment in a line: (§6) Dark toxicity in human A549 cells assessed as reduction in cell viability incubated for 72 hrs by MTT assay. The class given is cell-based. The note with it: a549, 72 h, time 72 hrs. An outline of the steps: as §5
Series [17] relates to A549. The experiment in a line: Photocytotoxicity in human A549 cells assessed as reduction in cell viability at 10 uM preincubated for 1 hr followed by two-photon NIR light irradiation for 20 mins and measured after 72 hrs by MTT assay. To be noted: time 4400 min, 73.33 h. Type of series: functional. The gist of the method:
as §1

The test system of series [18] is A549. Put plainly: Photocytotoxicity in human A549 cells assessed as reduction in cell viability at 5 uM preincubated for 1 hr followed by visible light irradiation upto 30 mins and measured after 72 hrs by MTT assay. Type of series: functional, cell-based. The note with it: time 73.5 hrs, TDE = time-dependent effect. The gist of the method: as §3
Series [19] in a line: Dark toxicity in human MCF7 cells assessed as reduction in cell viability incubated for 72 hrs by MTT assay. Type of series: cell-based. The gist of the method:
as §5

A short description of series [20]: as §6. The note with it: A549 cells. The class given is cell-based. The gist of the method: as §5

With `CCN(CC)c1ccc(/C=C/C(=O)OC[C@H]2O[C@@H](n3ccc(N)nc3=O)C(F)(F)[C@@H]2O)c(O)c1`, the Activity in the series with A549 [1] was 47%; in the series on A549 [3], 35%; in the series with A549 [7], 82.3%; in the series on A549 [8], 13.9%; with A549 [9] (time 73.5 hrs) it was “Dose-Dependent Effect”; in the series on A549 [14], “Non-Toxic”. The Activity entry was “Non-Toxic” with A549 [16], 57% with A549 [17] and “Tde” with A549 [18]. For the same compound, the Drug uptake result in series [2] and in [5] was “Active” in each case. Also, the Drug metabolism result with A549 [4] was “Tde”; with A549 [6], “Metabolite_Detected”; in series [10] it was “Active”; in [12], “Active”; in [15], “Active”. For the same compound, the values for the IC50 with A549 [9], in the series with MCF7 and in the series with A549 [11] were 5050 nM, 5450 nM and 12500 nM, respectively. Further, the logP (usually the decadic logarithm of the partition coefficient of the neutral form, usually between octanol and water) in [13] was 2.1.

Regarding `Nc1ccn([C@@H]2O[C@H](CO)[C@@H](O)C2(F)F)c(=O)n1` [GEMCITABINE], the values for the IC50 at 72 h in series [19] and in series [20] were 1460 nM and 750 nM, respectively. For the same compound, the figures for the IC50 with A549 [9], with MCF7 and in the series with A549 [11] were 650 nM, 1360 nM and 800 nM, respectively.
